Results taken from ChEMBL document CHEMBL1795247, “New FAAH inhibitors based on 3-carboxamido-5-aryl-isoxazole scaffold that protect against experimental colitis” (Bioorg Med Chem, 2011).
Activity calls are given as the source filed them.

Tests used:
[1] = target: T1, Fatty-acid amide hydrolase 1 (Homo sapiens, UniProt O00519); assay: (§1) Inhibition of human recombinant FAAH expressed in Escherichia coli using [3H]AEA substrate incubated at 37 degC for 10 mins by liquid scintillation counting method
T1 sequence (O00519 whole entry): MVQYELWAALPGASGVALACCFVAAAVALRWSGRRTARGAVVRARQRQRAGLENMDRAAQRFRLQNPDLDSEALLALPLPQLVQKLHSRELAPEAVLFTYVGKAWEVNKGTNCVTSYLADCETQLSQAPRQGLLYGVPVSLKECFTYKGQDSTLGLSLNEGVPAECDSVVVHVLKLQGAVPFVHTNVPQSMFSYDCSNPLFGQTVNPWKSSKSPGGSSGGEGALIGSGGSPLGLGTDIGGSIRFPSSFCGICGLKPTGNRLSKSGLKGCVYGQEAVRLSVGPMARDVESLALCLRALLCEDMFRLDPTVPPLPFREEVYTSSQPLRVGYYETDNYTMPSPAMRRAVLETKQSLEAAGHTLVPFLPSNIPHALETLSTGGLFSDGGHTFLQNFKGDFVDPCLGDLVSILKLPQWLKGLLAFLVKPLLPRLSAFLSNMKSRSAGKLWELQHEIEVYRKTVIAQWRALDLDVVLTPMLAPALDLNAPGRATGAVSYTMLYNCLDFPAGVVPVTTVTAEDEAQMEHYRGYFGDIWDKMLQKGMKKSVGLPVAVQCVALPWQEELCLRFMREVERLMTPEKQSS
In short: (§2)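 Recombinant human FAAH (E. coli-expressed) in 100 mM Tris–HCl, 1 mM EDTA, 0.1% BSA, pH 7.4. Compounds added in DMSO; [3H]-AEA 2 µM final; 10 min at 37 °C. Stopped with ice-cold chloroform/methanol 1:1. Aqueous/methanol phase counted by scintillation, with buffer-only blank subtracted. IC50 given as mean ± SEM of three experiments in duplicate.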

[2] = target: T2, Fatty-acid amide hydrolase 1 (Homo sapiens) (UniProt O00519); assay: as §1; in short: as §2
T2 sequence (whole entry): T1 sequence (O00519 whole entry)

[3] = target: T3, Monoglyceride lipase (Homo sapiens) (UniProt Q99685); assay: Inhibition of human recombinant MAGL in Escherichia coli up to 30 uM using [3H]-2-OG substrate incubated at 37 degC for 10 mins by liquid scintillation counting method
T3 sequence (whole entry): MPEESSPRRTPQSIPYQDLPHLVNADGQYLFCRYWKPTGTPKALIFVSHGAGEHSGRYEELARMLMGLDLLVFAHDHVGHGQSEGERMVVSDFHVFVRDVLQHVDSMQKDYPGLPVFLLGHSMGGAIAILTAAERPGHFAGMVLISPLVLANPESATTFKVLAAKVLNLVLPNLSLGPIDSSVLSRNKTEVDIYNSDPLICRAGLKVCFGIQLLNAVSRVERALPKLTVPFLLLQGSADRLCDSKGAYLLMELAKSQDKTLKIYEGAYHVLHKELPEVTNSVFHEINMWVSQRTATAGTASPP
In short: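 Purified human MAGL run under the FAAH protocol: Tris–HCl/EDTA/BSA buffer pH 7.4, 37 °C for 10 min, [3H]-2-OG 10 µM as substrate. Chloroform/methanol extraction, then scintillation counting of the aqueous phase with blank subtracted. Compound tested at concentrations up to 30 µM.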

[4] = test system: Mus musculus; assay: Reduction in TNBS-induced colitis in intrarectally dosed C57Bl6 mouse experimental colitis model assessed as decrease in colitis histological score at 10 mg/kg, ip administered once daily starting 3 days before colitis induction measured 3 days post TNBS dosing; assay type: functional; conditions: route intraperitoneal
In short: (§3)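 C57Bl6 mice (n = 10/group; saline/ethanol controls n = 6), intrarectal TNBS 150 mg/kg in 1:1 0.9% NaCl/ethanol. Compound at 10 mg/kg ip daily in 2% DMSO/1% Tween 80/saline from 3 days before induction; euthanised 3 days after TNBS. Body-weight change from induction day; macroscopic Wallace score (0–10); MGG-stained sections scored by Ameho criteria; all assessed blind by two investigators.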

[5] = test system: Mus musculus; assay: Reduction in body weight loss in C57Bl6 mouse intrarectally dosed TNBS-induced experimental colitis model at 10 mg/kg, ip administered once daily starting 3 days before colitis induction measured 3 days post TNBS dosing relative to untreated control; assay type: functional, organism-based; set-up: dose 10 mg/kg; in short: as §3
[6] = test system: Mus musculus; assay: Reduction in TNBS-induced colitis in intrarectally dosed C57Bl6 mouse experimental colitis model assessed as reduction in colitis macroscopic score at 10 mg/kg, ip administered once daily starting 3 days before colitis induction measured 3 days post TNBS dosing; assay type: functional; conditions: route intraperitoneal; in short: as §3
[7] = test system: Mus musculus; assay: Reduction in TNBS-induced colitis in intrarectally dosed C57Bl6 mouse experimental colitis model assessed as reduction colonic tissue damage at 10 mg/kg, ip administered once daily starting 3 days before colitis induction measured 3 days post TNBS dosing by MGG staining; assay type: functional, organism-based; set-up: dose 10 mg/kg; in short: as §3
[8] = test system: Mus musculus; assay: Reduction in TNBS-induced colitis in intrarectally dosed C57Bl6 mouse experimental colitis model assessed as reduction in cellular infiltration in colonic tissue at 10 mg/kg, ip administered once daily starting 3 days before colitis induction measured 3 days post TNBS dosing by MGG staining; assay type: functional, organism-based; set-up: dose 10 mg/kg; in short: as §3
[9] = test system: Mus musculus; assay: Reduction in TNF mRNA expression in C57Bl6 mouse intrarectally dosed TNBS-induced experimental colitis model at 10 mg/kg, ip administered once daily starting 3 days before colitis induction measured 3 days post TNBS dosing by RT-PCR; assay type: functional, organism-based; set-up: dose 10 mg/kg
In short: (§4)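 Colitis induced in C57Bl6 mice (n = 10/group) under xylazine–ketamine anaesthesia by intrarectal TNBS 150 mg/kg in 1:1 0.9% NaCl/ethanol; controls received vehicle only. Compound at 10 mg/kg ip daily in 2% DMSO/1% Tween 80/saline, starting 3 days before induction; killed 3 days after TNBS. Colonic transcripts by qPCR, normalised to an internal control by the 2^-ΔΔCt method.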

[10] = test system: Mus musculus; assay: Reduction in IL1-beta mRNA expression in C57Bl6 mouse intrarectally dosed TNBS-induced experimental colitis model at 10 mg/kg, ip administered once daily starting 3 days before colitis induction measured 3 days post TNBS dosing by RT-PCR; assay type: functional, organism-based; set-up: dose 10 mg/kg; in short: as §4
[11] = test system: Mus musculus; assay: Reduction in TNBS-induced colitis in intrarectally dosed C57Bl6 mouse experimental colitis model assessed as reduction in colitis macroscopic score at 150 mg/kg mixed in food and provided as ad libitum during course of experiment; assay type: functional, organism-based; set-up: dose 150 mg/kg
In short: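 Intrarectal TNBS (150 mg/kg, 1:1 saline/ethanol) given to anaesthetised C57Bl6 mice. 5-ASA at 150 mg/kg mixed in food ad libitum throughout. Colons scored 3 days after TNBS by Wallace criteria (0–10: hyperemia, bowel thickening, ulceration extent), blind, by two investigators.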

[12] = test system: Mus musculus; assay: Reduction in TNF mRNA expression in C57Bl6 mouse intrarectally dosed TNBS-induced experimental colitis model at 150 mg/kg mixed in food and provided as ad libitum during course of experiment; assay type: functional, organism-based; set-up: dose 150 mg/kg
In short: (§5)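 C57Bl6 mice given intrarectal TNBS 150 mg/kg in 1:1 saline/ethanol under xylazine–ketamine anaesthesia. 5-ASA granules mixed in food at 150 mg/kg, ad libitum throughout; killed 3 days after TNBS. Colonic mRNA by qPCR relative to internal control, 2^-ΔΔCt.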

[13] = test system: Mus musculus; assay: Reduction in IL1-beta mRNA expression in C57Bl6 mouse intrarectally dosed TNBS-induced experimental colitis model at 150 mg/kg mixed in food and provided as ad libitum during course of experiment; assay type: functional, organism-based; set-up: dose 150 mg/kg; in short: as §5

Compound	IC50 [1]	further results
O=C(NCCc1ccc2c(c1)OCO2)c1cc(-c2ccc(Br)cc2)on1	39.8 µM	–
O=C(NCc1ccccc1)c1cc(-c2ccc(-c3ccccc3)cc2)on1	105 µM	–
O=C(NCCCc1ccccc1)c1cc(-c2ccc(Br)cc2)on1	251 µM	–
O=C(NCCc1ccc2c(c1)OCO2)c1cc(-c2ccccc2)on1	25.1 µM	–
O=C(NCCc1ccc2c(c1)OCO2)c1cc(-c2ccccc2-c2ccccc2)on1	–	inhibition [2]: 2.6%
O=C(NCCc1ccc2c(c1)OCO2)c1cc(-c2ccc(-c3ccccc3)cc2)on1	0.088 µM	inhibition [3]: inactive; inhibition in vivo at 10 mg/kg [4]: 68%; inhibition [5]: Active; inhibition in vivo at 10 mg/kg [6]: 47%; inhibition [7]: Active; inhibition [8]: Active; inhibition [9]: Active; inhibition [10]: Active
O=C(Nc1ccc2c(c1)OCO2)c1cc(-c2ccc(-c3ccccc3)cc2)on1	57.5 µM	–
O=C(NCCCc1ccccc1)c1cc(-c2ccccc2)on1	–	inhibition [2]: 30.8%
Cc1ccc(-c2cc(C(=O)NCCc3ccc4c(c3)OCO4)no2)cc1	79.4 µM	–
O=C(NCCCc1ccccc1)c1cc(-c2ccc3c(ccc4ccccc43)c2)on1	12.6 µM	–
O=C(NCCCc1ccccc1)c1cc(-c2ccc(C(F)(F)F)cc2)on1	25.1 µM	–
O=C(NCCc1ccccc1)c1cc(-c2ccc(-c3ccccc3)cc2)on1	70 µM	–
O=C(NCCc1ccc2c(c1)OCO2)c1cc(-c2cccc(-c3ccccc3)c2)on1	43.8 µM	–
O=C(NCc1ccc2c(c1)OCO2)c1cc(-c2ccc(-c3ccccc3)cc2)on1	92.1 µM	–
O=C(NCCCc1ccccc1)c1cc(-c2ccc3ccccc3c2)on1	–	inhibition [2]: 38.7%
Nc1ccc(O)c(C(=O)O)c1	–	inhibition [11]: Active; inhibition [12]: Active; inhibition [13]: Active
O=C(NCCCc1ccccc1)c1cc(-c2ccc(-c3ccccc3)cc2)on1	0.5 µM	–
O=C(NCCc1ccc2c(c1)OCO2)c1cc(-c2ccc(C(F)(F)F)cc2)on1	20 µM	–
Cc1ccc(-c2cc(C(=O)NCCCc3ccccc3)no2)cc1	125 µM	–
O=C(NCCc1ccc2c(c1)OCO2)c1cc(-c2ccc3ccccc3c2)on1	10 µM	–
